Measured values from ChEMBL document CHEMBL3286357, “Design, synthesis and pharmacological evaluation of novel substituted quinoline-2-carboxamide derivatives as human dihydroorotate dehydrogenase (hDHODH) inhibitors and anticancer agents” (Eur J Med Chem, 2014).

How the values were obtained:
[1] = Retention time of compound by HPLC analysis; assay type: physicochemical
A-375 [2] = assay: Antiproliferative activity against human A375 cells at 0.01 ug/ml for 24 hrs by MTT assay; assay type: functional; conditions: A-375, 24 h
Method in brief: (§1)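 HEP-3B or A-375 cells were grown in DMEM with 10% FBS, 5% HBSS, penicillin, streptomycin and amphotericin B at 37 C and 5% CO2. Cells were seeded at 2 × 10^4 per well and preincubated for 24 h. They were then exposed to ten 1:3 serial dilutions from a top concentration of 100, made from 2% DMSO stocks. MTT was added for 3 h, formazan was dissolved in DMSO, and A550 was read. Wells were run in triplicate across three independent experiments. IC50 came from dose-response curves.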

A-375 [3] = assay: Antiproliferative activity against human A375 cells at 0.02 ug/ml for 24 hrs by MTT assay; assay type: functional; conditions: A-375, 24 h; method in brief: as §1
A-375 [4] = assay: Antiproliferative activity against human A375 cells at 0.05 ug/ml for 24 hrs by MTT assay; assay type: functional; conditions: A-375, 24 h; method in brief: as §1
A-375 [5] = assay: Antiproliferative activity against human A375 cells at 0.14 ug/ml for 24 hrs by MTT assay; assay type: functional; conditions: A-375, 24 h; method in brief: as §1
A-375 [6] = assay: Antiproliferative activity against human A375 cells at 0.41 ug/ml for 24 hrs by MTT assay; assay type: functional; conditions: A-375, 24 h; method in brief: as §1
A-375 [7] = assay: Antiproliferative activity against human A375 cells at 1.23 ug/ml for 24 hrs by MTT assay; assay type: functional; conditions: A-375, 24 h; method in brief: as §1
A-375 [8] = assay: Antiproliferative activity against human A375 cells at 3.7 ug/ml for 24 hrs by MTT assay; assay type: functional; conditions: A-375, 24 h; method in brief: as §1
A-375 [9] = assay: Antiproliferative activity against human A375 cells at 11.11 ug/ml for 24 hrs by MTT assay; assay type: functional; conditions: A-375, 24 h; method in brief: as §1
A-375 [10] = assay: Antiproliferative activity against human A375 cells at 33.33 ug/ml for 24 hrs by MTT assay; assay type: functional; conditions: A-375, 24 h; method in brief: as §1
A-375 [11] = assay: Antiproliferative activity against human A375 cells at 100 ug/ml for 24 hrs by MTT assay; assay type: functional; conditions: A-375, 24 h; method in brief: as §1
[12] = Antiproliferative activity against human Hep3B cells at 0.01 ug/ml for 24 hrs by MTT assay; assay type: functional, Hep 3B2; method in brief: as §1
[13] = Antiproliferative activity against human Hep3B cells at 0.02 ug/ml for 24 hrs by MTT assay; assay type: functional, Hep 3B2; method in brief: as §1
[14] = Antiproliferative activity against human Hep3B cells at 0.05 ug/ml for 24 hrs by MTT assay; assay type: functional, Hep 3B2; method in brief: as §1
[15] = Antiproliferative activity against human Hep3B cells at 0.14 ug/ml for 24 hrs by MTT assay; assay type: functional, Hep 3B2; method in brief: as §1
[16] = Antiproliferative activity against human Hep3B cells at 0.41 ug/ml for 24 hrs by MTT assay; assay type: functional, Hep 3B2; method in brief: as §1
[17] = Antiproliferative activity against human Hep3B cells at 1.23 ug/ml for 24 hrs by MTT assay; assay type: functional, Hep 3B2; method in brief: as §1
[18] = Antiproliferative activity against human Hep3B cells at 3.7 ug/ml for 24 hrs by MTT assay; assay type: functional, Hep 3B2; method in brief: as §1
[19] = Antiproliferative activity against human Hep3B cells at 11.11 ug/ml for 24 hrs by MTT assay; assay type: functional, Hep 3B2; method in brief: as §1
[20] = Antiproliferative activity against human Hep3B cells at 33.33 ug/ml for 24 hrs by MTT assay; assay type: functional, Hep 3B2; method in brief: as §1
[21] = Antiproliferative activity against human Hep3B cells at 100 ug/ml for 24 hrs by MTT assay; assay type: functional, Hep 3B2; method in brief: as §1
A-375 (human melanoma) = assay: Antiproliferative activity against human A375 cells for 24 hrs by MTT assay; conditions: A-375, 24 h
HEP-3B (human hepatoma) = assay: Antiproliferative activity against human Hep3B cells for 24 hrs by MTT assay
[22] = biological target: Dihydroorotate dehydrogenase (quinone), mitochondrial (Homo sapiens, UniProt Q02127); assay: Inhibition of recombinant human DHODH activity after 20 mins by DCIP dye based colorimetric analysis in presence of 1 mM L-dihydroorotate and 0.1 mM CqD
Chain of Dihydroorotate dehydrogenase (quinone), mitochondrial (Q02127 whole entry): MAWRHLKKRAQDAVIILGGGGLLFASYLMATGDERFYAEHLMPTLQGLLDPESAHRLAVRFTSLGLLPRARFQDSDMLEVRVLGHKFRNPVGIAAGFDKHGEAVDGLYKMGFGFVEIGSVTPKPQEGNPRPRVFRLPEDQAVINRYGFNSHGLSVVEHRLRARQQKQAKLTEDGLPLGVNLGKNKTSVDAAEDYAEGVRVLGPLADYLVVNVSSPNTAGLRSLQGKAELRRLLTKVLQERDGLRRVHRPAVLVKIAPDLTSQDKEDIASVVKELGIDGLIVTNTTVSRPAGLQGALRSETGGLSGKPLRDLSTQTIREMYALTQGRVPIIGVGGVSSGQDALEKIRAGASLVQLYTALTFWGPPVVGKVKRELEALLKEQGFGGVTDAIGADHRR

Row | SMILES | Retention_time [1] [min] | inhibition at 0.01 µg/mL (A-375 [2]) [%] | inhibition at 0.02 µg/mL (A-375 [3]) [%] | inhibition at 0.05 µg/mL (A-375 [4]) [%] | inhibition at 0.14 µg/mL (A-375 [5]) [%] | inhibition at 0.41 µg/mL (A-375 [6]) [%] | inhibition at 1.23 µg/mL (A-375 [7]) [%] | inhibition at 3.7 µg/mL (A-375 [8]) [%] | inhibition at 11.11 µg/mL (A-375 [9]) [%] | inhibition at 33.33 µg/mL (A-375 [10]) [%] | inhibition at 100 µg/mL (A-375 [11]) [%] | inhibition at 0.01 µg/mL [12] [%] | inhibition at 0.02 µg/mL [13] [%] | inhibition at 0.05 µg/mL [14] [%] | inhibition at 0.14 µg/mL [15] [%] | inhibition at 0.41 µg/mL [16] [%] | inhibition at 1.23 µg/mL [17] [%] | inhibition at 3.7 µg/mL [18] [%] | inhibition at 11.11 µg/mL [19] [%] | inhibition at 33.33 µg/mL [20] [%] | other results
1 | Cc1c(C(=O)Nc2c(F)cc(-c3cccc(F)c3)cc2F)nc2ccc(OC(F)(F)F)cc2c1C(=O)O | 6.9 | -0.11 | 0.95 | 1.06 | 3.06 | 15.2 | 24.4 | 37.9 | 42.4 | 53.1 | 68.8 | 0.45 | 1.22 | 3.05 | 7.28 | 15.3 | 21.2 | 29.8 | 37.3 | 46.2 | inhibition at 100 µg/mL [21]: 75.3%; IC50 (A-375 (human melanoma)): 4.8 µM; IC50 (HEP-3B (human hepatoma)): 22 µM; IC50 [22]: 1.5 µM
2 | COc1ccc2nc(C(=O)Nc3c(F)cc(-c4cccc(F)c4)cc3F)c(C)c(O)c2c1 | 7.1 | 0.79 | 2.13 | 6.38 | 11.6 | 28.7 | 36.2 | 49.9 | 57.2 | 64.9 | 96.8 | 0.105 | 0.87 | 1.35 | 2.68 | 4.5 | 13.3 | 25.2 | 29.3 | 31.2 | inhibition at 100 µg/mL [21]: 46.2%; IC50 (A-375 (human melanoma)): 5.03 µM; IC50 (HEP-3B (human hepatoma)): 6.98 µM; IC50 [22]: 0.94 µM
3 | Cc1c(C(=O)Nc2c(F)cc(-c3cccc(F)c3)cc2F)nc2ccc(F)cc2c1C(=O)O | 7.2 | -0.56 | -0.22 | 0.37 | 1.05 | 3.02 | 16.3 | 24.5 | 36.2 | 41.3 | 64.3 | -0.35 | -0.13 | 0.05 | 0.65 | 1.06 | 2.45 | 11.2 | 26.3 | 34.3 | inhibition at 100 µg/mL [21]: 65.2%; IC50 (A-375 (human melanoma)): 14.7 µM; IC50 (HEP-3B (human hepatoma)): 81.9 µM; IC50 [22]: 4.58 µM
4 | Cc1c(C(=O)Nc2ccc(-c3ccccc3)cc2)nc2ccccc2c1O | 6.9 | -0.11 | 0.06 | 1.05 | 1.98 | 2.65 | 4.56 | 17.2 | 26.5 | 34.3 | 52.3 | 0.23 | 1.05 | 1.68 | 3.02 | 9.34 | 14.2 | 21.5 | 38.3 | 46.2 | inhibition at 100 µg/mL [21]: 84.2%; IC50 (A-375 (human melanoma)): 37.2 µM; IC50 (HEP-3B (human hepatoma)): 75.5 µM
5 | CCOc1ccc2nc(C(=O)Nc3c(F)cc(-c4cccc(F)c4)cc3F)c(C)c(O)c2c1 | 7.2 | 0.23 | 0.68 | 1.02 | 1.54 | 2.05 | 2.96 | 4.56 | 15.3 | 16.3 | 37.9 | -0.5 | -0.32 | -0.04 | 0.01 | 0.26 | 1.03 | 1.56 | 2.03 | 11.2 | inhibition at 100 µg/mL [21]: 33.2%; IC50 (A-375 (human melanoma)): > 100 µM; IC50 (HEP-3B (human hepatoma)): > 100 µM
6 | CCc1ccc2nc(C(=O)Nc3c(F)cc(-c4cccc(F)c4)cc3F)c(C)c(C(=O)O)c2c1 | 6.8 | -0.45 | -0.12 | 0.95 | 2.45 | 6.12 | 17.7 | 26.7 | 38.9 | 47.1 | 71.3 | -0.25 | -0.05 | 0 | 0.68 | 1.68 | 4.52 | 15.2 | 27.2 | 36.2 | inhibition at 100 µg/mL [21]: 64.3%; IC50 (A-375 (human melanoma)): 16.9 µM; IC50 (HEP-3B (human hepatoma)): 57.8 µM
7 | Cc1c(C(=O)Nc2ccc(-c3ccccc3)cc2)nc2ccccc2c1C(=O)O | 6.8 | -0.35 | 0.12 | 0.87 | 1.56 | 2.38 | 7.65 | 16.3 | 20.3 | 25.6 | 50.3 | -0.68 | -0.35 | -0.12 | 0.03 | 0.98 | 1.25 | 2.31 | 3.25 | 11.2 | inhibition at 100 µg/mL [21]: 44.4%; IC50 (A-375 (human melanoma)): 83.5 µM; IC50 (HEP-3B (human hepatoma)): > 100 µM
